One may read the solubility as the dissolved amount per volume that the medium holds. Read a high solubility as much dissolved substance. One may read the IC50 as the concentration at which inhibition is half-maximal.

This is an account of results in paper PMC4593509 (Medicinal chemistry research : an international journal for …, 2015).

Data set [1] in a line: Water solubility from a filtered saturated solution, by weight. The data set is classed as physicochemical. As to conditions: water, thermodynamic from solid.
Data set [2] deals with NCI-H460 cell line. The data set can be described thus: Annexin V. The data set is classed as cell-based, human. As to conditions: H460 cells. The procedure, abridged: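 NCI-H460 cells were seeded at 1×10^5 per well and left to adhere overnight. Test compound or cisplatin (40 µM) was diluted into medium from a 1% DMSO/water solution, and untreated controls got fresh medium, with 2 wells per treatment. After exposure, cells were washed twice in cold PBS and stained with FITC-Annexin V and PI in 1× binding buffer for 15 min at room temperature in the dark. Imaging used fluorescence microscopy at 10× and 20×.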

Data set [3] concerns NCI-H460. The data set can be described thus: MTT assay, cell viability after 72 h. As to conditions: Homo sapiens, NCI-H460, 72 h, read-out: IC50 (at day 3). The data set is classed as cell-based, human. The procedure, abridged:
(§1)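 Cells were kept in RPMI-1640 with 10% FBS at 37 °C and 5% CO₂, grown to confluency, seeded at 5,000–7,000 per well, and incubated 24 h. Medium was replaced with medium holding test compound, diluted from a 1% DMSO/water suspension, in six replicates each in triplicate. After 72 h, MTT in PBS was added for 4 h. Medium was then removed, formazan dissolved in DMSO, and OD read at 540 nm.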
For orientation: Tetrazolium dyes change colour on reduction, which living cells bring about.

The test system of data set [4] is NCI-H1975. Description: MTT assay, cell viability after 72 h. The data set is classed as cell-based, human. To be noted: Homo sapiens, NCI-H1975, 72 h, read-out: IC50 (at day 3). The gist of the method:
as §1

Data set [5] relates to PARP and caspase-3 in NCI-H460 cells. Description: Western blotting of apoptotic proteins caspase-3 and PARP. It counts as cell-based, human. To be noted: 5 μM. The gist of the method: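 Confluent NCI-H460 cells, seeded at 1×10^5 per well in RPMI-1640 with 10% FBS and 1% pen-strep, were serum-starved 24 h, then treated. Cells were lysed in ice-cold Tris pH 7.5/Triton X-100 buffer with protease/phosphatase inhibitors. Equal lysate amounts were run on 4–12% SDS-PAGE and moved to PVDF, then probed with PARP, caspase-3 and GAPDH antibodies (1:1,000, 4 °C overnight) and HRP anti-rabbit (1:5,000). Detection was by ECL, with GAPDH reprobe for normalization and cisplatin lysates as control.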
(Immunoblotting shows a protein as a band on a membrane.)

The test system of data set [6] is HCC827. Description: MTT assay, cell viability after 72 h. It counts as cell-based, human. As to conditions: Homo sapiens, HCC827, 72 h, read-out: IC50 (at day 3). The procedure, abridged: as §1

Each structure is given as a SMILES string.

Regarding `Clc1c(Cl)[n+](Cc2ccc3ccccc3c2)cn1Cc1ccc2ccccc2c1.[Br-]` [IC23, 4,5-dichloro-1,3-bis (naphthalen-2-ylmethyl)imidazolium bromide], the solubility in data set [1] was less than 100 µg/mL. Besides, the “stage of apoptosis (Annexin V / PI)” value was “early stage of apoptosis” in data set [2] (treatment 1 h, IC23 at 40 μM); “latestage apoptotic cells” in data set [2] (treatment 3 h, IC23 at 40 μM); “end stage of apoptosis” in data set [2] (treatment 6 h, IC23 and cisplatin at 40 μM). The IC50 in data set [3] came out at 5 µM; in data set [4] it was 6 µM; in data set [6], 8 µM. Further, the PARP cleavage result in data set [5] (H460 cell lysates, 12 h) is given as “presence of cleaved PARP”. In addition, in data set [5] (H460 cell lysates, 12 h), the “levels of procaspase-3” value is listed as “substantial reduction”. In addition, the “PARP-1 and procaspase-3 cleavage” value in data set [5] (H460 cells, 1 h) is “little PARP-1 and procaspase-3 cleavage”.
